High-throughput results from PubChem BioAssay.
TLR4 MyD88 comp = inhibitors of TLR4-MyD88 association in cells, primary screen, cell-based, HeLa CL3-4, BLA complementation, FRET ratio; Toll-like receptor 4 (Homo sapiens) + Myeloid differentiation primary response protein …; HeLa CL3-4 TLR4/MyD88 BLA complementation; inhibition, % at 8.4 µM; actives 0.18% (n = 200,000); in the data active = inhibition above about 25%;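 also: 0% = vehicle and 100% = reference inhibitor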
Target sequence (O00206 whole entry, looked up): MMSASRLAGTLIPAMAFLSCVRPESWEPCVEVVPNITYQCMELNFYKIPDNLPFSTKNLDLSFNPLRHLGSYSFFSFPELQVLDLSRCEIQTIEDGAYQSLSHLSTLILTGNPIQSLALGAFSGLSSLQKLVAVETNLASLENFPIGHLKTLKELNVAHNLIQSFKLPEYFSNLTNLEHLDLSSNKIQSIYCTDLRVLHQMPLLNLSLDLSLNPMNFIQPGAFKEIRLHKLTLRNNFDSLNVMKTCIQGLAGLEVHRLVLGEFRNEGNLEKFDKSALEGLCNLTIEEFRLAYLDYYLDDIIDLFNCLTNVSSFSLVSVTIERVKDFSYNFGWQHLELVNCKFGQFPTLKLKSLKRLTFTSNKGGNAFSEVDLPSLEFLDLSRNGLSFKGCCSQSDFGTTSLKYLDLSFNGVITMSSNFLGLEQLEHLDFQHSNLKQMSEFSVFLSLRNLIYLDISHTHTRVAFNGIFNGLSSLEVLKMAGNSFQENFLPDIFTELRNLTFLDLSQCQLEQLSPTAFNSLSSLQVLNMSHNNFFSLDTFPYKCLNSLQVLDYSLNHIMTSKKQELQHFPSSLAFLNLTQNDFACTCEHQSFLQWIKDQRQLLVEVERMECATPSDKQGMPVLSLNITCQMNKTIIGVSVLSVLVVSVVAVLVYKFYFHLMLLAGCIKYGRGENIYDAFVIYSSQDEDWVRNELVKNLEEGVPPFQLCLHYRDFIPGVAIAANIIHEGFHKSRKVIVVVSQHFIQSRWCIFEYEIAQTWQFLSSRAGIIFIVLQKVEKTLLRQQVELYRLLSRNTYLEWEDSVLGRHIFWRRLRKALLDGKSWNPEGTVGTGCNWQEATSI
Target sequence (Q99836 whole entry, looked up): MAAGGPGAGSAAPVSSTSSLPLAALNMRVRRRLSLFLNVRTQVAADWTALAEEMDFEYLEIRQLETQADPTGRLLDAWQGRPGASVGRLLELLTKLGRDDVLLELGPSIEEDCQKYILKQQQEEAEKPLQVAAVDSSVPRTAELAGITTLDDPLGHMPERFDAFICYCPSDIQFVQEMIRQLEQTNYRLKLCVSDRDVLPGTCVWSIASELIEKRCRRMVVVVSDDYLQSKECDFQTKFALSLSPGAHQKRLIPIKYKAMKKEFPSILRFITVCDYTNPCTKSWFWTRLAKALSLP
TLR9-MyD88 block = inhibitors of TLR9-MyD88 association in cells, primary screen, cell-based, CHO, BLA complementation, fluorescence | inhibition, % at 4.98 µM | CCF4 FRET ratio | actives 0.21% (n = 340,000);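 active = inhibition above the mean over all tested compounds plus 3 SD, cut at about 21% in these data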;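 also: 0% = DMSO only wells and 100% = clavulanate BLA inhibitor control wells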
CHOP UPR activ = activators of apoptotic CHOP UPR arm, primary screen, cell-based, CHO-CHOP luciferase reporter, luminescence, uHTS; UPR activation; percent of tunicamycin response over DMSO baseline; activation, % at 10 µM; actives 0.34% (n = 330,000); AID 449763, 2010;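 active = at 10 µM dose, activation of 40% or more, normalized to positive control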;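 also: 100% = tunicamycin at 10 µg/mL and 0% = DMSO alone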
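System: CHO CHOP reporter cells. Amount: 500 cells per well. Buffer or medium: F12 medium, 10% FBS. Compound dosing: one dose, 10 µM in 0.5% DMSO. Incubation: 6 h compound exposure at 37 °C after overnight seeding. Technique: Steady-Glo luciferase luminescence. Benchmarks: tunicamycin and DMSO controls.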
NOD2-RIPK2 inh = NOD2-RIPK2 binding disruptors in cells, primary screen, fluorescence, CHO cells, BLA complementation. inhibition, % at 4.98 µM. Receptor-interacting serine/threonine-protein kinase 2 (Homo sapiens), O43353. CCF4 ratio. AID 624267, 2012. actives 0.38% (n = 360,000); in the data active = inhibition above about 21%;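 also: 0% = vehicle only and 100% = reference blocker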
XBP1 UPR activ = activators of adaptive XBP1 UPR arm, primary screen, cell-based, CHO-XBP1 luciferase reporter, luminescence, uHTS; actives 0.33% (n = 330,000); IRE1-XBP1 UPR activation; percent of tunicamycin response, DMSO as zero; activation, % at 20 µM;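 active = versus positive control, 20 µM dose yields 30% or more activation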;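 also: 100% = tunicamycin at 10 µg/mL and 0% = DMSO only wells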
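Material: IRE1-XBP1 luciferase reporter CHO line / Quantity: one thousand reporter cells per well / Buffer or medium: F12 with 10% serum / Compound: 20 µM single concentration, DMSO 1% / Times: 6 h treatment, 37 °C / Detection: Steady-Glo luciferase glow luminescence, 10 min after reagent addition / Benchmarks: tunicamycin high, DMSO low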
CHOP inh = inhibitors of CHOP promoter induction, primary screen, cell-based, unfolded protein response, luciferase reporter; CHO-K1 CHOP-promoter luciferase, tunicamycin-induced, 15-18 h; actives 3.8% (n = 220,000); inhibition, % at 10 µM;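 active = compounds that reduced the stress-induced luciferase reporter signal by more than about 70% of percent inhibition, limit read from the data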;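 also: 0% = tunicamycin plus vehicle and 100% = wells without tunicamycin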
An asterisk follows results filed as active; . = no result given. The sample as a whole holds a higher share of hits than the screen did.

SMILES	TLR4 MyD88 comp	TLR9-MyD88 block	CHOP UPR activ	NOD2-RIPK2 inh	XBP1 UPR activ	CHOP inh
CCCCCCc1cc2cc(-c3nnc(-c4ccccc4O)o3)c(=O)oc2cc1O	-5	2	2	-3	5	-11
ON=C1CCC2CCCCC2C1 (stereo not given)	.	0	.	-5	.	.
CCc1nc2ccc(C(=O)N3CCN(C(=O)c4ccco4)CC3)cn2c1N(CC)Cc1cccc(Br)c1	.	.	.	9	.	.
C[C@@H]1CC[C@@]23COC(=O)C2=CCC[C@@H]3[C@@]1(C)CC/C(=C/CO)CO	.	-1	1	-28	0	.
CCn1c(O)c(/C=C2\C=Nc3ccccc32)sc1=Nc1ccccc1	2	8	2	0	9	79*
CCOc1ccc(-c2ccc(/C=C3/C(=N)N4C=CSC4=NC3=O)o2)c([N+](=O)[O-])c1	12	-3	.	-1	.	86*
NC(Cc1ccc(C(F)(F)F)cc1)c1csc(Nc2ccc(C(=O)c3ccccc3)cc2)n1 (stereo not given)	.	.	.	9	.	.
O=C(CSc1cccc(C(F)(F)F)c1)Nc1ccc(Cl)cc1Cl	0	-2	-1	4	0	83*
N#Cc1cc(Sc2ccccn2)c(Sc2ccccn2)cc1C#N	-5	-2	4	-2	1	10
O=C1C(Cl)=C(O)C2(Cl)C(Cl)=C(Cl)C12Cl (stereo not given)	.	0	.	-13	.	.
c1ccc(-n2nc3c(ccc4cnnc43)[nH]2)cc1	-5	0	7	-2	7	86*
O=C(NC1CC1)c1cccc2c1C(=O)c1ccc(N3CCC(N4CCCCC4)CC3)cc1S2(=O)=O	.	2	.	11	.	.
O=[N+]([O-])c1c(Nc2ccccn2)cc(Cl)c2nonc12	.	-2	-11	6	-11	108*
O=C(Nc1cccc([N+](=O)[O-])c1)c1cc2ccccc2cc1O	.	-6	26	9	5	86*
Cc1ccsc1CN(C)CC(=O)NCC(=O)Nc1ccc(F)cc1	.	-2	2	-5	-3	.
C=CCSc1nc(N)c(C(=O)Nc2ccccc2)cc1C#N	3	-6	0	1	6	70*
O=C(Nc1ccc(Br)cc1Br)Nc1cccc2[nH]c([C@@H]3O[C@H](CO)[C@@H](O)[C@H](O)[C@H]3O)nc12	.	.	.	9	.	.
N=c1c(-c2nc3ccccc3[nH]2)cc(C(=O)c2cccs2)nn1-c1ccccc1	-2	-7	3	6	4	-53
CC1CCN(c2ccc3c(c2)S(=O)(=O)c2cccc(C(=O)NCc4cccc(F)c4)c2C3=O)CC1	.	10	5	16	-2	.
CC(=O)NC(c1ccccc1)c1nc(/C=C/c2ccccc2)cs1 (stereo not given)	.	.	.	-14	.	.
Cn1c2ccccc2c2c(=O)oc3ccccc3c21	.	-8	4	-2	6	.
O=C(Nc1cccc(F)c1)OC(CN1CCCCC1)C(F)(F)F (stereo not given)	1	-14	-4	-5	0	15
C=CCOc1ccccc1CNc1ccccc1C	8	-2	0	3	-3	70*
COC(=O)[C@H](CC(C)C)NC(=O)/C=C/[C@H]1O[C@@H](n2cc(C)c(=O)[nH]c2=O)C[C@@H]1O	.	.	.	-15	.	.
c1ccc(Nc2cccc3c(Nc4ccccc4)cccc23)cc1	.	8	3	-3	0	79*
SMILES	TLR4 MyD88 comp	TLR9-MyD88 block	CHOP UPR activ	NOD2-RIPK2 inh	XBP1 UPR activ	CHOP inh
Cc1nc2ccc(Br)cn2c(=O)c1Cl	14	-6	-1	-11	1	37
CCn1c(Cn2nnc(-c3ccccc3)n2)nnc1SCc1ccc(Cl)c(Cl)c1	4	-3	-1	-13	-3	81*
Nc1nc(/C=C/c2ccc(F)cc2)nc(-c2ccccc2O)n1	3	-13	2	-10	0	80*
O=C1CCCCCC(=O)[C@H](O)C[C@H](c2ccccc2)O1	.	.	.	-7	.	.
O=C(NNc1nc(Nc2ccccc2)nc(N2CCOCC2)n1)Nc1ccc(Cl)cc1	9	1	1	7	-4	95*
CCOc1ccc(N/C=C/C(=O)c2ccccc2)c([N+](=O)[O-])c1	-4	-6	-7	-5	-3	87*
O=C(CSc1nnc(C23CC4CC(CC(C4)C2)C3)o1)Nc1ccc(N2CCOCC2)c(Cl)c1	3	-1	2	-11	-2	76*
O=C(NC1CCCCC1)C(c1ccccc1)N1CCc2ccccc21 (stereo not given)	-13	-12	-2	1	-1	53
Cc1csc(SCC(=O)c2cc(C)n(Cc3cccs3)c2C)n1	3	-4	-7	-3	-5	76*
CC/C(=C\C1CCCCC1)C(NP(=O)(c1ccccc1)c1ccccc1)c1ccccc1 (stereo not given)	1	-5	1	-6	5	86*
Cc1cc(N2CCN(c3ccc(C(F)(F)F)cc3[N+](=O)[O-])CC2)c2ccccc2n1	.	9	3	2	-2	.
O=[N+]([O-])c1ccc(N=Nc2c(Cl)cc(O)cc2Cl)cc1	.	-10	.	8	.	102*
CC(C)C[C@H](NC(=O)c1nc[nH]c1C(=O)N[C@@H](CCCCN)C(=O)OC(C)(C)C)C(=O)OC(C)(C)C	.	0	2	-5	-2	.
COc1ccc(S(=O)(=O)N(C)C[C@@H]2OCCCC[C@@H](C)Oc3ccc(NC(=O)NC(C)C)cc3C(=O)N([C@H](C)CO)C[C@@H]2C)cc1	.	-2	.	5	.	.
Fc1ccc(-c2nn3c(C4COc5ccccc5O4)nnc3s2)cc1 (stereo not given)	4	-5	2	2	0	-6
O=C(N/N=C\C=C\c1ccco1)c1cc(-c2ccc3ccccc3c2)n[nH]1	-2	2	5	-1	5	80*
CCC(=O)OCc1c(C(F)(F)F)nn(C)c1Sc1ccc(Cl)cc1	4	3	-4	-8	3	79*
Cc1ccccc1CCN(C(=O)Cn1nnc2ccccc21)C(C(=O)NCC1CCCO1)c1nc2ccccc2n1C (stereo not given)	-7	4	0	-4	1	82*
CN(C)c1ccc(C(=O)N2CCC2(C)C(=O)O)cc1 (stereo not given)	.	.	.	0	.	.
Cc1nnc(SCC(=O)Nc2nc3c(s2)CC(C)CC3)s1 (stereo not given)	-2	-10	3	0	4	84*
CCCCCCSc1ccc(-c2nc3cnccn3c2NC2CCCCC2)cc1	.	.	.	-5	.	.
O=C(COc1cccc(Oc2ccccc2)c1)Nc1ccc(SC(F)F)cc1	-1	-6	1	-16	-3	66
